Tests used:
[1] = biological target: 5-hydroxytryptamine receptor 2A (Homo sapiens, UniProt P28223); assay: Binding affinity against the cloned human 5-hydroxytryptamine 2A receptor using [125I]DOI as the radioligand
Outline: (§1)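 AV12 hamster fibroblast membranes stably expressing the human receptor, with 0.07-0.15 nM [125I]DOI. Buffer is 10 µM pargyline, 9.75 mM MgCl2, 0.5 mM EDTA, 0.1% ascorbate and 50 mM Tris pH 7.4. Incubation 30 min at 37 °C with about 40 µg (5-HT2A) or 30 µg (5-HT2C) protein, then gamma counting. Nonspecific binding set with 1 µM ketanserin (2A) or 10 µM mianserin (2C).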

[2] = biological target: 5-hydroxytryptamine receptor 2B (Homo sapiens, UniProt P41595); assay: Binding affinity against the cloned human 5-hydroxytryptamine 2B receptor using [3H]5-HT as the radioligand
Chain of 5-hydroxytryptamine receptor 2B (P41595 whole entry): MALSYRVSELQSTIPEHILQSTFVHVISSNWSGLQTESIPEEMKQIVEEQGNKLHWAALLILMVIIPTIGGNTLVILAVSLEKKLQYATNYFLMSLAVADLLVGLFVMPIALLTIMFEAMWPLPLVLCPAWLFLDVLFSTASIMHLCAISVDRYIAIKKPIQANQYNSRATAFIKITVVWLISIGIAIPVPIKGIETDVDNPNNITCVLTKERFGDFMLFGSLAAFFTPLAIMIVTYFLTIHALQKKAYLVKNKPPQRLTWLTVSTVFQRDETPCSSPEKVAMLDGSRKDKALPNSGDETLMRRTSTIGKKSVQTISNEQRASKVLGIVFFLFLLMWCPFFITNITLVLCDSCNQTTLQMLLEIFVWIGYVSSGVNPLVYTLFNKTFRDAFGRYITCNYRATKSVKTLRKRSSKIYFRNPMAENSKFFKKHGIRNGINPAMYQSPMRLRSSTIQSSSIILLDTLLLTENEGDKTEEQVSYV
Outline: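 Membranes come from AV12 hamster fibroblasts stably expressing the human receptor. About 2 nM [3H]-5-HT is used with drug dilutions spanning 6 log units, in 3 mM CaCl2, 10 µM pargyline, 50 mM Tris and 0.1% ascorbic acid, pH 7.4. Triplicate tubes with 100-150 µg protein, 15 min at 37 °C, PEI-soaked GF/B filtration. Nonspecific binding set with 10 µM 5-HT or 10 µM 1-naphthylpiperazine.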

[3] = biological target: T1, 5-hydroxytryptamine receptor 2C (Homo sapiens, UniProt P28335); assay: Binding affinity against the cloned human 5-hydroxytryptamine 2C receptor using [125I]DOI as the radioligand; outline: as §1
T1 sequence (P28335 whole entry): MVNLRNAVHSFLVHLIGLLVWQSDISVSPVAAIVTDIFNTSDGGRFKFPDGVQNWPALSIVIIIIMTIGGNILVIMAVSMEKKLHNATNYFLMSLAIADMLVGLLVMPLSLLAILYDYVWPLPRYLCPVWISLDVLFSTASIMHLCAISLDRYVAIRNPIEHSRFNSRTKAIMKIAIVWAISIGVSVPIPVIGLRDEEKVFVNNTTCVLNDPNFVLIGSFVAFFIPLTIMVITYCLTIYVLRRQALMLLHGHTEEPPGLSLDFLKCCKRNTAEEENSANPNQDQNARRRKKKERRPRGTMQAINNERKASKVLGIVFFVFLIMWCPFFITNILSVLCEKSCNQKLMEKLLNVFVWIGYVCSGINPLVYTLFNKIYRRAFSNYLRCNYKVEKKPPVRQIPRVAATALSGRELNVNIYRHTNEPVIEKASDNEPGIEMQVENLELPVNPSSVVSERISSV

[4] = biological target: T2, 5-hydroxytryptamine receptor 1A (Rattus norvegicus, UniProt P19327); assay: Binding affinity against the 5-hydroxytryptamine 1A receptor labelled with [3H]8-OH-DPAT in rat hippocampal homogenates; assay type: tissue-based, Hippocampus
T2 sequence (P19327 whole entry): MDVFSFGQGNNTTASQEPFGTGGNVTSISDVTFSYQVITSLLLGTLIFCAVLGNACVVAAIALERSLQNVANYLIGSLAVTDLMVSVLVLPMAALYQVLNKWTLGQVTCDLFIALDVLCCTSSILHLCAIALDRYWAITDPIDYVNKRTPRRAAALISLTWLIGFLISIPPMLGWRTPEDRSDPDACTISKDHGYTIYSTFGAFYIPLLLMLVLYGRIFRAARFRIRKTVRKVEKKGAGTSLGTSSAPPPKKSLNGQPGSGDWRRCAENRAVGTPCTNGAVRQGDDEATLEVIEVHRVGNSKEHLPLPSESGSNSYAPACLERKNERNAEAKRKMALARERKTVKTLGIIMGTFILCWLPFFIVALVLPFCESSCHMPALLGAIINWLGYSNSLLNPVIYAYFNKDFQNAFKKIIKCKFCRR
Outline: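 Buffer is 50 mM Tris HCl pH 7.4 with 0.5 mM Na2EDTA, 0.1% Na ascorbate and pargyline. Triplicate tubes with 200-400 µg protein, 15 min at 37 °C, GF/C filtration. Nonspecific binding set with 10 µM 5-HT.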

Chain of 5-hydroxytryptamine receptor 2A (P28223 whole entry): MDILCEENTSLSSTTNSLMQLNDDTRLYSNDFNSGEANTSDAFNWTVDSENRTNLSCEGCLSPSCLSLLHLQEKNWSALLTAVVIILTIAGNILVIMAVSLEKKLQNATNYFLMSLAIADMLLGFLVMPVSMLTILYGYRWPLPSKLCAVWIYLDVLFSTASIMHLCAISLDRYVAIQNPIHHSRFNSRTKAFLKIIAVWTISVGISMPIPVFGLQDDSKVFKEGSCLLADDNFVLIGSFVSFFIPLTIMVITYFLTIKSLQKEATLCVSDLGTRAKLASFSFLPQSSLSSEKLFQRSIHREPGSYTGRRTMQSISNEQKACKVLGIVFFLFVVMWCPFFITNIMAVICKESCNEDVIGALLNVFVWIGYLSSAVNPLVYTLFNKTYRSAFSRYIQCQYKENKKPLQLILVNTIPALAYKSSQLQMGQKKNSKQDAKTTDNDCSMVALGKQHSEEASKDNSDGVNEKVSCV

SMILES	Ki [1] [nM]	Ki [2] [nM]	Ki [3] [nM]	Ki [4] [nM]
NC1CC1c1c[nH]c2ccccc12 (racemic)	164	58.3	29.9	–
COc1cccc2[nH]cc(C3CC3N)c12 (stereo not drawn)	45.9	64.9	11.8	–
COc1ccc2[nH]cc(C(C)CN)c2c1 (stereo not drawn)	2.2	8.3	1	–
N[C@H]1C[C@@H]1c1c[nH]c2ccccc12	132	93.5	21.3	810
N[C@@H]1C[C@H]1c1c[nH]c2ccccc12	98.2	58.5	44.1	258
COc1ccc2[nH]cc(C3CC3N)c2c1 (stereo not drawn)	30.9	38.1	17.8	40.1
CC(CN)c1c[nH]c2ccccc12 (stereo not drawn)	41	87	9.3	–
NC1CC1c1c[nH]c2ccc(F)cc12 (stereo not drawn)	10.2	5.7	1.9	258
